# Legend:
# [1] = humans, given intravenously; cited from earlier work
# [2] = test system: thyroparathyroidectomized (TPTx) rats; assay: TPTx rat 7-day efficacy study; format: in vivo, Sprague–Dawley rats
# Summary of the method: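 Female TPTx SD rats, 250–300 g, randomised on baseline calcium and weight (n = 12). Daily SC dosing in PBS (1 mL/kg) for 7 days. Day-1 jugular serum drawn from two cohorts at 0, 2, 6, 10, 18 and 24 h; calcium and phosphate measured on a Hitachi 7180. Predose serum on days −6, 4 and 7 assayed by osteocalcin, PINP and CTX-I ELISAs.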
# [3] = test system: thyroparathyroidectomized (TPTx) rats; assay: TPTx rat 28-day efficacy study; format: in vivo, Sprague–Dawley rats; settings: daily SC 10 nmol/kg
# Summary of the method: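 Female thyroparathyroidectomised Crl-CD SD rats, 215–290 g, randomised on baseline serum calcium and body weight after 9 days of acclimation. Daily SC dosing in PBS (1 mL/kg) for 28 days. Jugular serum taken in two alternating cohorts on days 1, 12 and 27 at 0, 2, 6, 10 and 24 h, run on a Hitachi 7180 analyser (n = 5/cohort). Urine n = 10/group. Distal femur BMD by pQCT, n = 10/group.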
Molecule,plasma half-life [1],"serum calcium, day 1 after first dose ([2]; SC 3 nmol/kg, 0–24 h)","bone formation markers osteocalcin and PINP ([2]; daily SC 3 nmol/kg, serum, days 4 and 7)","serum phosphate, days 4 and 7 ([2]; daily SC 3 nmol/kg, three timepoints)","bone remodeling markers (osteocalcin, CTX, PINP) [3]","BMD, cortical region of the diaphysis (pQCT) ([3]; 28 days)","serum calcium ([3]; 28 days, days 1, 12, 27)","BMD, distal femur metaphysis (pQCT) ([3]; 28 days, vs TPTx: vehicle)","urinary calcium (creatinine-normalized) ([3]; days 1, 14, 27)",serum phosphate ([3]; days 12 and 27)
"PTH: endogenous human polypeptide, 84 amino acids in length",less than 10 min,–,–,–,–,–,–,–,–,–
"PTH(1-84): Recombinant human PTH(1-84), Natpara (Takeda); native parathyroid hormone comparator (protein, UniProt P01270 32-115, looked up, Parathyroid hormone) Parathyroid hormone: SVSEIQLMHNLGKHLNSMERVEWLRKKLQDVHNFVALGAPLAPRDAGSQRPRKKEDNVLVESHEKSLGEADKADVNVLTKAKSQ",–,unaffected,only induced a small increase,only transiently lower serum phosphate at the 2 h timepoints,"increased serum concentrations of osteocalcin and CTX, but had only minimal effect on PINP",small but statistically significant decrease in BMD,no increase or only small increases in serum calcium,unchanged or slightly increased,not significantly increased,much smaller decrease in serum phosphate

# Source: article PMC11078046 (JBMR Plus, 2024)
